Laboratory results: ChEMBL document CHEMBL5674865, “BRD4 associates with p53 in DNMT3A-mutated leukemia cells and is implicated in apoptosis by the bromodomain inhibitor JQ1” (Cancer Med, 2013)
Active and inactive are the calls of the source. The rule behind the calls is not given here.

What was measured:
[1] = system: OCI-AML-3; assay: Induction of apoptosis in human OCI-AML-3 cells harbouring DNMT3A-R882C and NPM1c mutants co-expressing wild-type p53 at 1 uM assessed as activation of caspase 8 measured after 24 hrs by Caspase-Glo 8 assay; type: functional, cell-based
Method in brief: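 OCI-AML3 cells plated at 20,000 per well and treated for 24 h. Caspase 8 activation read as luminescent signal with the Caspase-Glo 8 kit; 1 µmol/L is the positive-control level used. Mean of at least three independent experiments ± SEM; Student's t-test, P < 0.05.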

[2] = system: OCI-AML-3; assay: Antiproliferative activity against human OCI-AML-3 cells harbouring DNMT3A-R882C and NPM1c mutants co-expressing wild-type p53 at 0.125 to 0.25 uM assessed as decrease in cell viability in combination of 1 to 5 uM nutlin-3 after 72 hrs by WST-1 assay; type: functional, cell-based; details: dose 0.125-0.25 µM
Method in brief: (§1)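 WST-1 viability of OCI-AML3 combinations. 20,000 cells per well treated with 0.25 µmol/L JQ1 plus the partner compound (Nutlin-3 0–2 µmol/L or 1–5 µmol/L; TSA 20 nmol/L; vorinostat 0.625 µmol/L; sodium butyrate 0.5 mmol/L; daunorubicin 0–50 nmol/L), applied together for 72 h. Read at 450 nm and expressed as % of untreated. Three experiments run in triplicate.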

[3] = system: OCI-AML-3; assay: Antiproliferative activity against human OCI-AML-3 cells harbouring DNMT3A-R882C and NPM1c mutants co-expressing wild-type p53 at 0.25 uM assessed as cell death after 96 hrs by trypan blue assay; type: functional, cell-based
Method in brief: (§2)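 OCI-AML3 growth curves. 80,000 cells per well in medium with or without 0.25 µmol/L JQ1. Viable cells counted by trypan blue exclusion every 24 h up to 96 h.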

[4] = system: OCI-AML-3; assay: Induction of apoptosis in human OCI-AML-3 cells harbouring DNMT3A-R882C and NPM1c mutants co-expressing wild-type p53 at 0.25 uM assessed as activation of caspase 3/7 measured after 24 hrs by Caspase-Glo 3/7 assay; type: functional, cell-based
Method in brief: (§3)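 Caspase-Glo 3/7 luminescence assay. OCI-AML3, Raji or K562 cells plated at 20,000 per well and treated with 0.25 µmol/L JQ1, with or without 20 nmol/L TSA. Luminescence read at 2, 4 or 24 h.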

[5] = system: OCI-AML-3; assay: Induction of DNA damage in human OCI-AML-3 cells harbouring DNMT3A-R882C and NPM1c mutants co-expressing wild-type p53 at 0.25 uM assessed as increase in 53BP1 foci incubated for 24 hrs by immunolabeling method; type: functional, cell-based
Method in brief: (§4)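 OCI-AML3 cells treated 24 h with 0.25 µmol/L JQ1, alone or with 10 µmol/L KU60019, […] caffeine or 1 µmol/L NU7026 added together. Cells cytospun, fixed in 4% paraformaldehyde and permeabilized with 0.2% Triton X-100. Stained with anti-γH2AX (1:500) and anti-53BP1 (1:1000) for 1 h at RT, then fluorescent secondaries and DAPI. Pan-nuclear γH2AX cells and 53BP1 foci scored by microscopy. Three experiments.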

[6] = system: OCI-AML-3; assay: Antiproliferative activity against human OCI-AML-3 cells harbouring DNMT3A-R882C and NPM1c mutants co-expressing wild-type p53 at 0.25 uM assessed as decrease in cell viability after 96 hrs by trypan blue assay; type: functional, cell-based; method in brief: as §2
[7] = system: OCI-AML-3; assay: Antiproliferative activity against human OCI-AML-3 cells harbouring DNMT3A-R882C and NPM1c mutants co-expressing wild-type p53 at 0.25 uM assessed as decrease in cell viability in combination of 5 to 50 nM daunorubicin after 72 hrs by WST-1 assay; type: functional, cell-based; method in brief: as §1
[8] = system: OCI-AML-3; assay: Induction of apoptosis in human OCI-AML-3 cells harbouring DNMT3A-R882C and NPM1c mutants co-expressing wild-type p53 at 0.25 uM assessed as activation of caspase 3/7 measured at 2 hrs by Caspase-Glo 3/7 assay; type: functional, cell-based; method in brief: as §3
[9] = system: OCI-AML-3; assay: Induction of DNA damage in human OCI-AML-3 cells harbouring DNMT3A-R882C and NPM1c mutants co-expressing wild-type p53 at 0.25 uM assessed as induction of gammaH2AX incubated for 24 hrs in combination with […] by immunolabeling method; type: functional, cell-based; method in brief: as §4
[10] = system: K562; assay: Antiproliferative activity against human K562 cells assessed as decrease in cell viability after 96 hrs by WST-1 assay; type: functional, cell-based
Method in brief: (§5)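 WST-1 viability assay. 2 × 10^4 cells per well with compound, incubated for the indicated times, read at 450 nm 2–4 h after WST-1 addition. Viability is given as % of untreated cells by optical density. Compounds are dissolved in DMSO and diluted in PBS.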

[11] = system: OCI-AML-3; assay: Antiproliferative activity against human OCI-AML-3 cells harbouring DNMT3A-R882C and NPM1c mutants co-expressing wild-type p53 at 0.25 uM assessed as decrease in cell viability in combination of 20 nM trichostatin A after 72 hrs by WST-1 assay; type: functional, cell-based; method in brief: as §1
[12] = system: K562; assay: Induction of apoptosis in human K562 cells at 0.25 uM assessed as activation of caspase 3/7 measured after 24 hrs by Caspase-Glo 3/7 assay; type: functional, cell-based; method in brief: as §3
[13] = system: OCI-AML-3; assay: Induction of apoptosis in human OCI-AML-3 cells harbouring DNMT3A-R882C and NPM1c mutants co-expressing wild-type p53 at 0.25 uM assessed as activation of caspase 3/7 measured at 4 hrs by Caspase-Glo 3/7 assay; type: functional, cell-based; method in brief: as §3
[14] = system: OCI-AML-3; assay: Induction of DNA damage in human OCI-AML-3 cells harbouring DNMT3A-R882C and NPM1c mutants co-expressing wild-type p53 at 0.25 uM assessed as increase in pyknotic nuclei incubated for 48 hrs by DAPI staining method; type: functional
Method in brief: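 OCI-AML3 cells treated with 0.25 µmol/L JQ1 for 48 h, cytospun and fixed. DAPI-stained nuclei examined by fluorescence microscopy and the percentage of pyknotic nuclei scored.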

[15] = system: OCI-AML-3; assay: Induction of DNA damage in human OCI-AML-3 cells harbouring DNMT3A-R882C and NPM1c mutants co-expressing wild-type p53 at 0.25 uM assessed as increase in pan-nuclear gammaH2AX foci incubated for 24 hrs by immunolabeling method; type: functional, cell-based; method in brief: as §4
[16] = system: OCI-AML-3; assay: Antiproliferative activity against human OCI-AML-3 cells harbouring DNMT3A-R882C and NPM1c mutants co-expressing wild-type p53 at 1 uM assessed as decrease in cell viability after 96 hrs by WST-1 assay; type: functional, cell-based; method in brief: as §5
[17] = system: OCI-AML-3; assay: Antiproliferative activity against human OCI-AML-3 cells harbouring DNMT3A-R882C and NPM1c mutants co-expressing wild-type p53 assessed as decrease in cell viability after 96 hrs by WST-1 assay; type: functional, cell-based; method in brief: as §5
[18] = system: OCI-AML-3; assay: Induction of apoptosis in human OCI-AML-3 cells harbouring DNMT3A-R882C and NPM1c mutants co-expressing wild-type p53 at 0.25 uM assessed as activation of caspase 3/7 measured in combination of 20 nM trichostatin A after 24 hrs by Caspase-Glo 3/7 assay; type: functional, cell-based; method in brief: as §3
[19] = system: OCI-AML-3; assay: Antiproliferative activity against human OCI-AML-3 cells harbouring DNMT3A-R882C and NPM1c mutants co-expressing wild-type p53 at 0.25 uM assessed as decrease in cell viability in combination of 0.5 mM sodium butyrate after 72 hrs by WST-1 assay; type: functional, cell-based; method in brief: as §1
[20] = system: Raji; assay: Induction of apoptosis in human Raji cells at 0.25 uM assessed as activation of caspase 3/7 measured after 24 hrs by Caspase-Glo 3/7 assay; type: functional, cell-based; method in brief: as §3
[21] = system: OCI-AML-3; assay: Induction of apoptosis in human OCI-AML-3 cells harbouring DNMT3A-R882C and NPM1c mutants co-expressing wild-type p53 at 0.25 uM assessed as activation of caspase 8 measured after 24 hrs by Caspase-Glo 8 assay; type: functional, cell-based
Method in brief: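 Caspase-Glo 8 luminescence assay. OCI-AML3 cells plated at 20,000 per well and treated with 0.25 µmol/L JQ1 for 24 h. BI-2536 at 1 µmol/L used as positive control.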

[22] = system: Raji; assay: Antiproliferative activity against human Raji cells assessed as decrease in cell viability after 96 hrs by WST-1 assay; type: functional, cell-based; method in brief: as §5
[23] = system: OCI-AML-3; assay: Induction of DNA damage in human OCI-AML-3 cells harbouring DNMT3A-R882C and NPM1c mutants co-expressing wild-type p53 at 0.25 uM assessed as increase in PCNA labelling for 48 hrs by DAPI staining method; type: functional, cell-based
[24] = system: OCI-AML-3; assay: Induction of apoptosis in human OCI-AML-3 cells harbouring DNMT3A-R882C and NPM1c mutants co-expressing wild-type p53 at 0.25 uM measured after 24 hrs by Annexin V/PI staining based flow cytometry method; type: functional, cell-based
Method in brief: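 OCI-AML3 cells treated for 24 h with 0.25 µmol/L JQ1, Nutlin-3 or both. Stained with annexin V and propidium iodide and analyzed by flow cytometry. Quadrant analysis of apoptotic populations.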

[25] = system: OCI-AML-3; assay: Antiproliferative activity against human OCI-AML-3 cells harbouring DNMT3A-R882C and NPM1c mutants co-expressing wild-type p53 at 0.25 uM assessed as decrease in cell viability in combination of 0.625 uM vorinostat after 72 hrs by WST-1 assay; type: functional, cell-based; method in brief: as §1
[26] = system: OCI-AML-3; assay: Induction of DNA damage in human OCI-AML-3 cells harbouring DNMT3A-R882C and NPM1c mutants co-expressing wild-type p53 at 0.25 uM assessed as induction of gammaH2AX incubated for 24 hrs in combination with 1 uM NU7026 by immunolabeling method; type: functional, cell-based; method in brief: as §4
[27] = system: OCI-AML-3; assay: Induction of DNA damage in human OCI-AML-3 cells harbouring DNMT3A-R882C and NPM1c mutants co-expressing wild-type p53 at 0.25 uM assessed as induction of gammaH2AX incubated for 24 hrs in combination with 10 uM KU60019 by immunolabeling method; type: functional, cell-based; method in brief: as §4
[28] = system: OCI-AML-3; assay: Antiproliferative activity against human OCI-AML-3 cells harbouring DNMT3A-R882C and NPM1c mutants co-expressing wild-type p53 at 1 to 5 uM assessed as decrease in cell viability after 72 hrs by WST-1 assay; type: functional, cell-based; details: dose 1-5 µM
Method in brief: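 OCI-AML3 cells (DNMT3A-R882, NPM1c, p53 wild-type) in RPMI 1640 with 10% FCS, L-glutamine, penicillin and streptomycin. Cells plated at 2 × 10^4 per well and exposed for 72 h; DMSO stocks diluted in PBS. WST-1 added and absorbance read at 450 nm 2–4 h later. Viability taken relative to untreated cells (100%). Three experiments in triplicate, mean ± SEM.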

## CC[C@@H]1C(=O)N(C)c2cnc(Nc3ccc(C(=O)NC4CCN(C)CC4)cc3OC)nc2N1C1CCCC1
[1]
  Activity: Active

## COc1ccc(C2=NC(c3ccc(Cl)cc3)C(c3ccc(Cl)cc3)N2C(=O)N2CCNC(=O)C2)c(OC(C)C)c1.Cc1sc2c(c1C)C(c1ccc(Cl)cc1)=N[C@@H](CC(=O)OC(C)(C)C)c1nnc(C)n1-2 (stereo unspecified)
[2]
  Activity: Active

## Cc1sc2c(c1C)C(c1ccc(Cl)cc1)=N[C@@H](CC(=O)OC(C)(C)C)c1nnc(C)n1-2
[3]
  Activity: Active
[4]
  Activity: Active
[5]
  Activity: Active
[6]
  Activity: Active
[7]
  Activity: Active
[8]
  Activity: inactive
[9]
  Activity: inactive
[10]; K562, 96 h
  IC50: > 2000 nM
[11]
  Activity: Active
[12]
  Activity: inactive
[13]
  Activity: inactive
[14]
  Activity: 3.2%
[15]
  Activity: inactive
[16]
  Activity: Active
[17]; OCI-AML-3, 96 h
  IC50: ~500 nM
[18]
  Activity: Active
[19]
  Activity: Active
[20]
  Activity: Active
[21]
  Activity: inactive
[22]
  IC50: ~1000 nM
[23]
  Activity: Active
[24]
  Activity: Active
[25]
  Activity: Active
[26]
  Activity: inactive

## C[C@@H]1CN(CC(=O)Nc2ccc3c(c2)Cc2cccc(-c4cc(=O)cc(N5CCOCC5)o4)c2S3)C[C@H](C)O1.Cc1sc2c(c1C)C(c1ccc(Cl)cc1)=N[C@@H](CC(=O)OC(C)(C)C)c1nnc(C)n1-2
[27]
  Activity: inactive

## COc1ccc(C2=NC(c3ccc(Cl)cc3)C(c3ccc(Cl)cc3)N2C(=O)N2CCNC(=O)C2)c(OC(C)C)c1 (stereo unspecified)
[28]
  Activity: inactive

## Cc1sc2c(c1C)C(c1ccc(Cl)cc1)=N[C@H](CC(=O)OC(C)(C)C)c1nnc(C)n1-2
[10]
  Activity: inactive
[17]; dose 1.0 µM
  Activity: inactive
[22]
  Activity: inactive
